According to ChEMBL document CHEMBL3243979, “Syntheses of N-substituted 2(3,4)-pyridylcarboxylic acid hydrazides with analgesic and antiinflammatory activity” (1979):

Columns and labels:
Type in all cases: functional
Mus musculus [1] = test: Analgesic activity in Swiss albino mouse assessed as inhibition of phenyl-p-benzoquinone-induced writhing at 128 mg/kg, sc administered 30 mins prior challenge relative to vehicle-treated control; details: route subcutaneous
In short: (§1)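 Male Swiss albino mice, 18–22 g, five per group. Compound suspended in physiological saline with Tween 80 and given sc. At 30 min, 0.03% phenyl-p-benzoquinone given ip at 0.1 mL/10 g body weight. Total writhes per animal counted against a vehicle-treated control group. % change = (treated writhes/control writhes) × 100 − 100.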

Rattus norvegicus [2] = test: Antiinflammatory activity in Sprague-Dawley rat assessed as inhibition of carrageenan-induced paw edema at 128 mg/kg, sc administered post-challenge measured at 3 hrs post compound treatment relative to vehicle-treated control; details: route subcutaneous
Rattus norvegicus [3] = test: Antiinflammatory activity in Sprague-Dawley rat assessed as inhibition of carrageenan-induced paw edema at 128 mg/kg, sc administered post-challenge measured at 5 hrs post compound treatment relative to vehicle-treated control; details: route subcutaneous
Rattus norvegicus [4] = test: Antiinflammatory activity in Sprague-Dawley rat assessed as inhibition of carrageenan-induced paw edema at 64 mg/kg, […] measured at 3 hrs post compound treatment relative to vehicle-treated control; details: sc, route subcutaneous
Rattus norvegicus [5] = test: Antiinflammatory activity in Sprague-Dawley rat assessed as inhibition of carrageenan-induced paw edema at 64 mg/kg, sc administered post-challenge measured at 5 hrs post compound treatment relative to vehicle-treated control; details: route subcutaneous
Mus musculus [6] = test: Analgesic activity in Swiss albino mouse assessed as inhibition of phenyl-p-benzoquinone-induced writhing at 11.8 mg/kg, sc administered 30 mins prior challenge relative to vehicle-treated control; details: route subcutaneous; in short: as §1
Rattus norvegicus [7] = test: Antiinflammatory activity in Sprague-Dawley rat assessed as inhibition of carrageenan-induced paw edema at 120 mg/kg, […] measured at 3 hrs post compound treatment relative to vehicle-treated control; details: sc, route subcutaneous
Rattus norvegicus [8] = test: Antiinflammatory activity in Sprague-Dawley rat assessed as inhibition of carrageenan-induced paw edema at 120 mg/kg, sc administered post-challenge measured at 5 hrs post compound treatment relative to vehicle-treated control; details: route subcutaneous
Mus musculus [9] = test: Analgesic activity in Swiss albino mouse assessed as inhibition of phenyl-p-benzoquinone-induced writhing at 120 mg/kg, sc administered 30 mins prior challenge relative to vehicle-treated control; details: route subcutaneous; in short: as §1
Rattus norvegicus [10] = test: Antiinflammatory activity in Sprague-Dawley rat assessed as inhibition of carrageenan-induced paw edema at 100 mg/kg, […] measured at 3 hrs post compound treatment relative to vehicle-treated control; details: sc, route subcutaneous
Rattus norvegicus [11] = test: Antiinflammatory activity in Sprague-Dawley rat assessed as inhibition of carrageenan-induced paw edema at 100 mg/kg, sc administered post-challenge measured at 5 hrs post compound treatment relative to vehicle-treated control; details: route subcutaneous
Mus musculus [12] = test: Analgesic activity in Swiss albino mouse assessed as inhibition of phenyl-p-benzoquinone-induced writhing at 50 mg/kg, sc administered 30 mins prior challenge relative to vehicle-treated control; details: route subcutaneous; in short: as §1
Rattus norvegicus [13] = test: Antiinflammatory activity in Sprague-Dawley rat assessed as inhibition of carrageenan-induced paw edema at 12 mg/kg, sc administered post-challenge measured at 3 hrs post compound treatment relative to vehicle-treated control; details: route subcutaneous
Rattus norvegicus [14] = test: Antiinflammatory activity in Sprague-Dawley rat assessed as inhibition of carrageenan-induced paw edema at 12 mg/kg, sc administered post-challenge measured at 5 hrs post compound treatment relative to vehicle-treated control; details: route subcutaneous
Mus musculus [15] = test: Analgesic activity in Swiss albino mouse assessed as inhibition of phenyl-p-benzoquinone-induced writhing at 56 mg/kg, sc administered 30 mins prior challenge relative to vehicle-treated control; details: route subcutaneous; in short: as §1

O=C(NNC(=O)c1ccncc1)c1ccccc1
inhibition in vivo at 128 mg/kg (Mus musculus [1]): 38.3%
inhibition in vivo at 128 mg/kg (Rattus norvegicus [2]): 17%
inhibition in vivo at 128 mg/kg (Rattus norvegicus [3]): 0%

O=C(NN1CCOCC1)c1cccnc1
inhibition in vivo at 128 mg/kg (Mus musculus [1]): 6.7%
inhibition in vivo at 128 mg/kg (Rattus norvegicus [2]): 50%
inhibition in vivo at 128 mg/kg (Rattus norvegicus [3]): 17%

CN(C)NC(=O)c1cccnc1
inhibition in vivo at 128 mg/kg (Mus musculus [1]): 45%
inhibition in vivo at 64 mg/kg (Rattus norvegicus [4]): 0%
inhibition in vivo at 64 mg/kg (Rattus norvegicus [5]): 0%

O=C(NN1CCc2ccccc2C1)c1ccncc1
inhibition in vivo at 128 mg/kg (Mus musculus [1]): 79%
inhibition in vivo at 128 mg/kg (Rattus norvegicus [2]): 17%
inhibition in vivo at 128 mg/kg (Rattus norvegicus [3]): 17%

CC(=O)N(NC(=O)c1ccncc1)C(C)=O
inhibition in vivo at 128 mg/kg (Mus musculus [1]): 32%
inhibition in vivo at 128 mg/kg (Rattus norvegicus [2]): 50%
inhibition in vivo at 128 mg/kg (Rattus norvegicus [3]): 17%

O=C(NNc1ccccn1)c1ccccn1
inhibition in vivo at 11.8 mg/kg (Mus musculus [6]): 50%
inhibition in vivo at 120 mg/kg (Rattus norvegicus [7]): 100%
inhibition in vivo at 120 mg/kg (Rattus norvegicus [8]): 100%

O=C(NNc1ccccn1)c1ccncc1
inhibition in vivo at 120 mg/kg (Mus musculus [9]): 0%
inhibition in vivo at 100 mg/kg (Rattus norvegicus [10]): 83%
inhibition in vivo at 100 mg/kg (Rattus norvegicus [11]): 100%

O=C(NN(C(=O)c1ccncc1)c1ccccc1)c1ccncc1
inhibition in vivo at 120 mg/kg (Mus musculus [9]): 84%
inhibition in vivo at 100 mg/kg (Rattus norvegicus [10]): 34%
inhibition in vivo at 100 mg/kg (Rattus norvegicus [11]): 34%

CC(=O)Oc1ccccc1C(=O)O [ASPIRIN]
inhibition in vivo at 50 mg/kg (Mus musculus [12]): 50%

COc1ccc2c(c1)c(CC(=O)O)c(C)n2C(=O)c1ccc(Cl)cc1 [INDOMETHACIN]
inhibition in vivo at 12 mg/kg (Rattus norvegicus [13]): 17%
inhibition in vivo at 12 mg/kg (Rattus norvegicus [14]): 83%

CCC(=O)O[C@](Cc1ccccc1)(c1ccccc1)[C@H](C)CN(C)C [PROPOXYPHENE]
inhibition in vivo at 56 mg/kg (Mus musculus [15]): 50%
